Assay results taken from ChEMBL document CHEMBL1133628, “Nonnucleoside human cytomegalovirus inhibitors: synthesis and antiviral evaluation of (chlorophenylmethyl)benzothiadiazine dioxide derivatives” (J Med Chem, 2000).

Tests used:
[1] = test system: Human immunodeficiency virus 2; experiment: In vitro inhibition of HIV-2(ROD) cytopathicity in CEM cells.; format: functional, organism-based; conditions: Human immunodeficiency virus 2, CCRF-CEM
Method in brief: (§1)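 CEM cells at 4×10^5 cells/mL infected with HIV-1 IIIB or HIV-2 ROD (stocks from MT-4 supernatants) at ~100 CCID50/mL, then immediately mixed with compound dilutions. Giant cell formation scored microscopically after 4 days; EC50 is the concentration inhibiting it by 50%. Triplicate assays.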

CCRF-CEM = experiment: In vitro inhibition of CEM cell proliferation.; format: functional; conditions: Homo sapiens
Method in brief: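 CEM cell proliferation measured alongside the HIV assays; CC50 is the concentration reducing CEM cell proliferation by 50%.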

Human alphaherpesvirus 3 [2] = experiment: In vitro inhibition of Thymidine Kinase deficient Varicella Zoster Virus (YS/R) plaque formation.; format: functional, organism-based
Method in brief: (§2)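 Confluent HEL fibroblasts infected with VZV at 20 PFU; after a 2-h adsorption, residual virus removed and cells incubated in MEM with 2% FCS containing serial 5-fold compound dilutions, in duplicate. Fixed with ethanol after 5 days at 37 °C, 5% CO2, then Giemsa-stained; plaques counted microscopically. IC50 read graphically from plaque number (% of control); mean of two independent experiments.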

HEL [3] = experiment: In vitro alteration in cell morphology in HEL cells.; format: functional; conditions: Homo sapiens
Method in brief: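 Normal HEL cells exposed to compounds and examined microscopically; minimum cytotoxic concentration is the lowest giving a detectable change in cell morphology. Duplicate assays.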

Human betaherpesvirus 5 [4] = experiment: In vitro inhibition of HCMV (Davis) plaque formation.; format: functional, organism-based
Method in brief: (§3)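 Confluent HEL fibroblasts infected with HCMV at 100 PFU of cell-free virus; after a 2-h adsorption, residual virus removed and cells incubated in MEM with 2% FCS containing serial 5-fold compound dilutions, in duplicate. Fixed with ethanol after 7 days at 37 °C, 5% CO2, then Giemsa-stained; cytopathic effect scored microscopically. IC50 read graphically from % cytopathicity; mean of two experiments.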

Human alphaherpesvirus 3 [5] = experiment: In vitro inhibition of Thymidine Kinase-Varicella-Zoster Virus(OKA) plaque formation.; format: functional, organism-based; conditions: Human alphaherpesvirus 3, oka; method in brief: as §2
[6] = test system: Human immunodeficiency virus 1; experiment: In vitro inhibition of HIV-1(IIIB) cytopathicity in CEM cells.; format: functional, organism-based; conditions: Human immunodeficiency virus 1, CCRF-CEM; method in brief: as §1
Human alphaherpesvirus 3 [7] = experiment: In vitro inhibition of Thymidine Kinase deficient Varicella Zoster Virus (07/1) plaque formation.; format: functional, organism-based; method in brief: as §2
Human alphaherpesvirus 3 [8] = experiment: In vitro inhibition of Thymidine Kinase-Varicella Zoster Virus(YS) plaque formation.; format: functional, organism-based; method in brief: as §2
HEL [9] = experiment: Inhibition of cell growth in HEL cells.; format: functional; conditions: Homo sapiens
Method in brief: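 HEL fibroblasts seeded at 5×10^3 cells/well and left to proliferate 24 h, then given compound dilutions in duplicate. Incubated 3 days at 37 °C, 5% CO2; cells counted with a Coulter counter. CC50 is the concentration reducing cell growth by 50%.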

Human betaherpesvirus 5 [10] = experiment: In vitro inhibition of HCMV (AD-169) plaque formation.; format: functional, organism-based; method in brief: as §3
[11] = concentration required to reduce virus Human Cytomegalovirus (Davis)plaque formation by 50%; format: functional
Method in brief: (§4)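 Confluent HEL fibroblasts were infected with 100 PFU cell-free HCMV, and residual virus was removed after 2 h. Cells were kept in MEM with 2% FCS and compound dilutions spaced 5-fold, in duplicate, for 7 days at 37 °C in 5% CO2. They were ethanol-fixed and Giemsa-stained, and cytopathic effect was scored microscopically. IC50 was interpolated from plots as the mean of two experiments.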

[12] = concentration required to reduce virus HCMV (AD-169)plaque formation by 50%; format: functional, Homo sapiens; method in brief: as §4
[13] = concentration required to reduce CEM cell proliferation by 50%; conditions: Homo sapiens
Human betaherpesvirus 5 [14] = experiment: concentration required to reduce virus HCMV (E)plaque formation by 50%; format: functional, organism-based
Method in brief: (§5)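 Wild-type HCMV clinical isolates from patients (congenital infection, mononucleosis, AIDS, bone marrow transplant) tested in confluent HEL fibroblasts. IC50 taken as the concentration reducing virus plaque formation by 50%; assays in duplicate.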

Human betaherpesvirus 5 [15] = experiment: concentration required to reduce virus HCMV (G)plaque formation by 50%; format: functional, organism-based; method in brief: as §5
Human betaherpesvirus 5 [16] = experiment: concentration required to reduce virus HCMV (D)plaque formation by 50%; format: functional, organism-based; method in brief: as §5
Human betaherpesvirus 5 [17] = experiment: concentration required to reduce virus HCMV (F)plaque formation by 50%; format: functional, organism-based; method in brief: as §5
Human betaherpesvirus 5 [18] = experiment: concentration required to reduce virus HCMV (C)plaque formation by 50%; format: functional, organism-based; method in brief: as §5
Human betaherpesvirus 5 [19] = experiment: concentration required to reduce virus HCMV (B)plaque formation by 50%; format: functional, organism-based; method in brief: as §5
Human betaherpesvirus 5 [20] = experiment: concentration required to reduce virus HCMV (A)plaque formation by 50%; format: functional, organism-based; method in brief: as §5

SMILES | EC50 [1] | CC50 (CCRF-CEM) | IC50 (Human alphaherpesvirus 3 [2]) | MCC (HEL [3]) | IC50 (Human betaherpesvirus 5 [4]) | IC50 (Human alphaherpesvirus 3 [5]) | EC50 [6] | IC50 (Human alphaherpesvirus 3 [7]) | IC50 (Human alphaherpesvirus 3 [8]) | CC50 (HEL [9]) | IC50 (Human betaherpesvirus 5 [10]) | other results
O=S1(=O)N=C(OCc2ccccc2)c2ccccc2N1Cc1ccccc1 | > 10 µM | 22.2 µM | 20 µM | 200 µM | 7 µM | > 50 µM | > 10 µM | > 50 µM | > 50 µM | > 200 µM | 7 µM | 
O=C1c2ccccc2N(Cc2cccc(Cl)c2)S(=O)(=O)N1Cc1ccccc1 | > 10 µM | 21.3 µM |  | > 5 µM | > 5 µM | > 50 µM | 5.5 µM | 30 µM | > 50 µM | > 200 µM | > 5 µM | 
O=C1c2ccccc2N(Cc2ccccc2Cl)S(=O)(=O)N1Cc1ccccc1 | > 10 µM | 27.9 µM | > 20 µM | 200 µM | 12 µM | > 20 µM | > 10 µM | > 20 µM | > 20 µM | 88 µM | 15 µM | 
O=C1c2ccccc2N(COCc2ccccc2)S(=O)(=O)N1COCc1ccccc1 | 25 µM | 27.7 µM | 10 µM | 200 µM | 12 µM | 14 µM | 25 µM | > 50 µM | > 50 µM | 130 µM | 12 µM | 
O=C1c2ccccc2N(Cc2ccccc2Cl)S(=O)(=O)N1COCc1ccccc1 | > 10 µM | 22.2 µM | 8 µM | 200 µM | 10 µM | > 50 µM | > 10 µM | > 50 µM | > 50 µM | > 50 µM | 10 µM | 
O=C1c2ccccc2N(Cc2ccc(Cl)cc2)S(=O)(=O)N1Cc1ccc(Cl)cc1 | 7.5 µM | 35.8 µM | 2.4 µM | > 50 µM | 3.2 µM | 3.6 µM | > 10 µM | 11 µM | 3.8 µM | > 200 µM | 3.2 µM | 
O=C1c2ccccc2N(Cc2ccccc2)S(=O)(=O)N1Cc1ccccc1 | ≥ 50 µM | 108 µM | 6 µM | > 50 µM | 10 µM | 7.4 µM | 25 µM | 23 µM | 36 µM | > 200 µM | 10 µM | 
O=C1c2ccccc2N(Cc2ccccc2)S(=O)(=O)N1Cc1ccc(Cl)cc1 | > 10 µM | 27.8 µM | 2.6 µM | 20 µM | 3.5 µM | 2.6 µM | 5 µM | 10 µM | 8.2 µM | 121 µM | 3 µM | 
O=C(OCOCN1c2ccccc2C(=O)N(Cc2ccccc2)S1(=O)=O)c1ccccc1 | > 40 µM | 100 µM | 26 µM | 110 µM | > 44 µM | > 44 µM | > 40 µM | > 44 µM | > 44 µM | 37 µM | 29 µM | 
O=C1c2ccccc2N(Cc2ccc(Cl)c(Cl)c2)S(=O)(=O)N1Cc1ccccc1 | > 2 µM | 16.4 µM | 4.5 µM | 200 µM | 3.5 µM | > 50 µM | > 2 µM | 27 µM | > 50 µM | > 200 µM | 3.3 µM | 
O=S1(=O)N=C(OCc2ccccc2)c2ccccc2N1Cc1ccc(Cl)c(Cl)c1 | > 10 µM | 30.5 µM | > 50 µM | 200 µM | > 50 µM | > 50 µM | > 10 µM | > 50 µM | > 20 µM | > 200 µM | > 50 µM | 
O=C1c2ccccc2N(Cc2ccc(Cl)cc2)S(=O)(=O)N1Cc1ccccc1 | 8 µM | 19.7 µM | 2.4 µM | > 5 µM | 3 µM | 18 µM | 6.5 µM | 11 µM | 22 µM | > 200 µM | 4 µM | 
O=C1c2ccccc2N(Cc2ccccc2Cl)S(=O)(=O)N1Cc1ccccc1Cl | > 10 µM | 40.4 µM | 5 µM | > 20 µM | 50 µM | > 50 µM | 15 µM | > 50 µM | > 50 µM | > 200 µM | > 50 µM | 
O=C1c2ccccc2N(Cc2ccccc2)S(=O)(=O)N1Cc1ccccc1Cl | > 250 µM | > 250 µM | > 50 µM | 200 µM | > 50 µM | > 50 µM | > 250 µM | > 50 µM | > 20 µM | > 200 µM | > 50 µM | 
O=S1(=O)N=C(OCc2ccc(Cl)cc2)c2ccccc2N1Cc1ccc(Cl)cc1 |  |  |  |  |  |  |  |  |  |  |  | EC50 [11]: > 50 µM; EC50 [12]: > 50 µM; CC50 [13]: > 250 µM
C#CCOCN1c2ccccc2C(=O)N(Cc2ccccc2)S1(=O)=O | > 8 µM | 23 µM | 36 µM | 140 µM |  |  | > 8 µM |  |  | > 140 µM |  | 
O=C1c2ccccc2N(Cc2ccccc2)S(=O)(=O)N1COCc1ccccc1 | 20 µM | 100 µM |  | 49 µM |  | > 12 µM | 15 µM | > 12 µM | > 12 µM | > 98 µM |  | 
O=C1c2ccccc2N(COCc2ccccc2)S(=O)(=O)N1Cc1ccccc1 | > 8 µM | 25 µM | > 12 µM | 122 µM |  |  | > 8 µM | > 12 µM |  | > 122 µM | 20 µM | 
Nc1nc2c(ncn2COCCO)c(=O)[nH]1 [ACYCLOVIR] |  |  | 63 µM | > 150 µM |  | 4.53 µM |  | 41 µM | 4.09 µM | > 400 µM |  | 
Nc1ccn(C[C@@H](CO)OCP(=O)(O)O)c(=O)n1 [CIDOFOVIR] |  |  |  | > 159 µM | 1.3 µM |  |  |  |  | 317 µM | 0.58 µM | 
Nc1nc2c(ncn2COC(CO)CO)c(=O)[nH]1 [GANCICLOVIR] |  |  |  | > 150 µM |  |  |  |  |  | 394 µM | 3.7 µM | IC50 (Human betaherpesvirus 5 [14]): 4.1 µM; IC50 (Human betaherpesvirus 5 [15]): 8.2 µM; IC50 (Human betaherpesvirus 5 [16]): 4.1 µM; IC50 (Human betaherpesvirus 5 [17]): 6.2 µM; IC50 (Human betaherpesvirus 5 [18]): 6.2 µM; IC50 (Human betaherpesvirus 5 [19]): 6.2 µM; IC50 (Human betaherpesvirus 5 [20]): 6.2 µM
